From ChEMBL document CHEMBL3393007, “IND-2, a pyrimido[1″,2″:1,5]pyrazolo[3,4-b]quinoline derivative, circumvents multi-drug resistance and causes apoptosis in colon cancer cells” (Bioorg Med Chem, 2015)
pIC50: −log10 of the molar value. The source made the active and inactive calls.

How the values were obtained:
[1] = Cytotoxicity against human HCT116 cells after 72 hrs by MTT assay; format: functional, cell-based; settings: HCT-116, 72 h
In short: (§1)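 HCT-116, HCT-15, HT-29, DU-145, PC-3 or HEK293/pcDNA3.1 cells in DMEM with 10% FBS were trypsinised and seeded at 5×10^3 cells/well. They received compound at 0.1–100 μM for 72 hr, then MTT (4 mg/mL) for 4 hr. Formazan was dissolved in DMSO and A570 read. IC50 by Bliss method from survival curves; ≥3 experiments, each in triplicate.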

[2] = Cytotoxicity against human S1 cells after 72 hrs by MTT assay; format: functional, cell-based; settings: S1, 72 h
In short: (§2)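 Seeding was 6×10^3 cells/well (MDCK, NIH/3T3, MCF-7, MDA-MB-231, LS-180, LS-174, LoVo, S1) after trypsinisation, in DMEM with 10% FBS. Compound at 0.1–100 μM for 72 hr, then MTT (4 mg/mL) for 4 hr. Formazan dissolved in DMSO, absorbance at 570 nm. IC50 by Bliss method; means ± SD, ≥3 experiments in triplicate.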

[3] = Cytotoxicity against human PC3 cells after 72 hrs by MTT assay; format: functional, cell-based; settings: PC-3, 72 h; in short: as §1
DU-145 = assay: Cytotoxicity against human DU145 cells after 72 hrs by MTT assay; format: functional, cell-based; settings: DU-145, 72 h; in short: as §1
2008 = assay: Cytotoxicity against human 2008 cells after 72 hrs by MTT assay; format: functional, cell-based; settings: Homo sapiens, 2008, 72 h
In short: (§3)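 MTT assay over 0.1–100 μM with a 72 hr exposure, then 4 hr with MTT (4 mg/mL). Formazan dissolved in DMSO, A570 read. IC50 from survival curves (Bliss method); three independent experiments in triplicate; 100 μM taken as cut-off.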

A2780 = assay: Cytotoxicity against human A2780 cells after 72 hrs by MTT assay; format: functional, cell-based; settings: A2780, 72 h; in short: as §3
HepG2 [4] = assay: Cytotoxicity against human HepG2 cells after 72 hrs by MTT assay; format: functional, cell-based; settings: HepG2, 72 h; in short: as §3
MCF7 = assay: Cytotoxicity against human MCF7 cells after 72 hrs by MTT assay; format: functional, cell-based; settings: MCF7, 72 h; in short: as §2
MDCK = assay: Cytotoxicity against MDCK cells after 72 hrs by MTT assay; format: cell-based; settings: Canis lupus familiaris; in short: as §2
[5] = Cytotoxicity against mouse NIH/3T3 cells after 72 hrs by MTT assay; format: cell-based; settings: NIH3T3, 72 h; in short: as §2
HEK293 [6] = assay: Cytotoxicity against HEK293 cells expressing pcDNA3.1 after 72 hrs by MTT assay; format: cell-based; settings: Homo sapiens, HEK293, 72 h; in short: as §1
[7] = Cytotoxicity against human HCT15 cells after 72 hrs by MTT assay; format: functional, cell-based; settings: HCT-15, 72 h; in short: as §1
HT-29 = assay: Cytotoxicity against human HT-29 cells after 72 hrs by MTT assay; format: functional, cell-based; settings: HT-29, 72 h; in short: as §1
[8] = Cytotoxicity against human LS180 cells after 72 hrs by MTT assay; format: functional, cell-based; settings: LS180, 72 h; in short: as §2
[9] = Cytotoxicity against human LS174 cells after 72 hrs by MTT assay; format: functional, cell-based; settings: LS174, 72 h; in short: as §2
LoVo = assay: Cytotoxicity against human LoVo cells after 72 hrs by MTT assay; format: functional, cell-based; in short: as §2
HCT-116 [10] = assay: Induction of morphological changes in human HCT116 cells at 0.5 to 10 uM after 68 hrs by inverted microscopy; format: functional, cell-based
In short: (§4)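 HCT-116, HCT-15 and HEK293 cells were treated with 0, 0.5, 2 or 10 μM for 68 hr. Each treatment was in triplicate. Cells were photographed under an inverted microscope at 20X and representative images shown.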

HCT-15 = assay: Induction of morphological changes in human HCT15 cells at 0.5 to 10 uM after 68 hrs by inverted microscopy; format: functional, cell-based; in short: as §4
HEK293 [11] = assay: Induction of morphological changes in HEK293 cells at 0.5 to 10 uM after 68 hrs by inverted microscopy; format: cell-based; settings: human, hek293, 68 h; in short: as §4
[12] = target: T1, Nuclear receptor subfamily 1 group I member 2 (Homo sapiens, UniProt O75469); assay: Transactivation of human PXR expressed in human HepG2 cells co-expressing pGL3-CYP3A4-luciferase gene assessed as increase in CYP3A4 promoter activity at 1 uM after 24 hrs by luciferase reporter gene assay; format: ADME, cell-based; settings: hepg2, 24 h
T1 sequence (O75469 whole entry): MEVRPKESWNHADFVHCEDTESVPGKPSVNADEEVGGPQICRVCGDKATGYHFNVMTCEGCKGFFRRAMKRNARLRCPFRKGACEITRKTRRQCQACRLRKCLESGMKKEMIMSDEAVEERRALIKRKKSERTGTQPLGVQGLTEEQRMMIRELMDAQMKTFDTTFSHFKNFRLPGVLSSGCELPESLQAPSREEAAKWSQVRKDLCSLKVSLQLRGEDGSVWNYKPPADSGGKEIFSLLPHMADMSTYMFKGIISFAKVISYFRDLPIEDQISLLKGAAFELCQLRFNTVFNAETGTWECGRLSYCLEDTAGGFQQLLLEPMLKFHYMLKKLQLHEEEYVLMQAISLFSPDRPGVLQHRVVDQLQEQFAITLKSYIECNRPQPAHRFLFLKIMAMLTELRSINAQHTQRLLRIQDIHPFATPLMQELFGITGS
In short: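 HepG2 cells were transiently cotransfected with pcDNA3-hPXR and pGL3-CYP3A4-luc; after 24 hr they were plated at 10,000/well in phenol red-free DMEM with 5% charcoal-stripped FBS. […] Activity expressed as fold over DMSO; three independent experiments.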

[13] = target: T1, Nuclear receptor subfamily 1 group I member 2; assay: Transactivation of human PXR expressed in human HepG2 cells co-expressing pGL3-CYP3A4-luciferase gene assessed as increase in CYP3A4 promoter activity at 10 uM after 24 hrs by luciferase reporter gene assay; settings: hepg2, 24 h
HepG2 [14] = assay: Cytotoxicity against human HepG2 cells assessed as reduction in cell viability at 10 uM after 24 hrs by Celltiter-Glo luminescent cell viability assay; format: cell-based; settings: hepg2, 24 h
In short: (§5)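 Viability of HepG2 cells was measured in parallel with the PXR reporter assay. Cells were transfected, plated at 10,000/well in phenol red-free DMEM with 5% charcoal/dextran-treated FBS, and treated 24 hr with 1 or 10 μM or DMSO. ATP was quantified by CellTiter-Glo luminescence. Means ± SD of triplicates, t-test versus DMSO.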

HepG2 [15] = assay: Cytotoxicity against human HepG2 cells assessed as reduction in cell viability at 1 uM after 24 hrs by Celltiter-Glo luminescent cell viability assay; format: cell-based; settings: hepg2, 24 h; in short: as §5
HEK293 [16] = assay: Cytotoxicity against HEK293 cells expressing ABCB1 gene assessed as reduction in cell viability at 0.001 to 100 uM after 72 hrs by MTT assay; format: functional, cell-based; settings: Homo sapiens
In short: (§6)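 HEK293 stably overexpressing ABCB1 or ABCG2 (R2), with empty-vector HEK293/pcDNA3.1 as the parental control, grown in DMEM with 10% FBS at 37 °C and 5% CO2. Cells were trypsinised and seeded at 5×10^3 cells/well, then exposed to serial concentrations for 72 hr. MTT (4 mg/mL) was added for 4 hr, formazan dissolved in DMSO, and A570 read. IC50 from survival curves (Bliss method), means ± SD of triplicates.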

HEK293 [17] = assay: Cytotoxicity against HEK293 cells expressing ABCG2 gene assessed as reduction in cell viability at 0.001 to 100 uM after 72 hrs by MTT assay; format: functional, cell-based; settings: Homo sapiens; in short: as §6
[18] = Cytotoxicity against drug-resistant human S1-M1-80 cells expressing ABCG2 G482 mutant after 72 hrs by MTT assay relative to SN-38; format: functional
[19] = Cytotoxicity against drug-resistant human S1-M1-80 cells expressing ABCG2 G482 mutant after 72 hrs by MTT assay relative to topotecan; format: functional
HCT-116 [20] = assay: Induction of mitochondrial membrane potential loss in human HCT116 cells at 1 uM after 4 hrs by mitotracker red and Alexa Fluor 488 annexin V staining based flow cytometry; format: functional
In short: (§7)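 HCT-116 cells in 6-well plates, in complete medium, were exposed to 0, 1 or 10 μM for 4 hr. Harvested cells were stained with MitoTracker Red (4 μL of 10 μM working solution per mL) for 30 min at 37 °C, washed, then given Alexa Fluor 488 annexin V for 15 min in annexin-binding buffer. Flow cytometry emission at 530 and 585 nm; two independent experiments in triplicate.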

HCT-116 [21] = assay: Induction of mitochondrial membrane potential loss in human HCT116 cells at 10 uM after 4 hrs by mitotracker red and Alexa Fluor 488 annexin V staining based flow cytometry; format: functional; in short: as §7
HCT-116 [22] = assay: Induction of mitochondrial membrane potential loss in human HCT116 cells after 4 hrs by mitotracker red and Alexa Fluor 488 annexin V staining based flow cytometry; format: functional, cell-based; in short: as §7
HCT-116 [23] = assay: Induction of DNA fragmentation in human HCT116 cells at 2.5 uM after 6 hrs by ethidium bromide staining based agarose gel electrophoresis; format: functional, cell-based
In short: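 HCT-116 cells were cultured with or without 2.5 μM for 6 hr. Genomic DNA was extracted with a purification kit, resolved on 1% agarose gels at 40 V, stained with ethidium bromide and photographed, with untreated DNA loaded at 500 ng and 1 μg.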

MDA-MB-231 = assay: Cytotoxicity against human MDA-MB-231 cells after 72 hrs by MTT assay; format: functional, cell-based; settings: MDA-MB-231, 72 h; in short: as §2
Homo sapiens = organism: Homo sapiens; assay: Cytotoxicity against drug-resistant human S1-M1-80 cells expressing ABCG2 G482 mutant after 72 hrs by MTT assay; format: functional, cell-based
In short: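 S1-M1-80 colon cells (G482 mutant ABCG2), maintained in medium with 80 μM mitoxantrone, tested by MTT alongside parental S1. 72 hr exposure, MTT 4 hr, DMSO solubilisation, A570. IC50 by Bliss method; SN-38 and topotecan run as comparators; means ± SD of triplicate determinations.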

Compound | pIC50 [1] | pIC50 [2] | pIC50 [3] | pIC50 (DU-145) | pIC50 2008 | pIC50 (A2780) | pIC50 (HepG2 [4]) | pIC50 (MCF7) | pIC50 (MDCK) | pIC50 [5] | pIC50 (HEK293 [6]) | pIC50 (MDA-MB-231) | further results
Cc1cc(Cl)n2nc3nc4ccccc4cc3c2n1 | 6.22 | 6.10 | 6.05 | 5.92 | 4.76 | 4.94 | 5.01 | 5.13 | 4.71 | 4.63 | 5.11 |  | pIC50 [7]: 6.17; pIC50 (HT-29): 6.10; pIC50 [8]: 5.99; pIC50 [9]: 6.06; pIC50 (LoVo): 6.00; Activity (HCT-116 [10]): Active; Activity (HCT-15): Active; Activity (HEK293 [11]): Toxic; Activity [12]: Not Active; Activity [13]: Not Active; Activity (HepG2 [14]): Toxic; Activity (HepG2 [15]): Non-toxic; Activity (HEK293 [16]): Active; Activity (HEK293 [17]): Active; fold change (FC) [18]: 3; fold change (FC) [19]: 3; Activity (HCT-116 [20]): 68.46%; Activity (HCT-116 [21]): 98.36%; Activity (HCT-116 [22]): Dose-dependent effect; Activity (HCT-116 [23]): Active
Cc1cc(N2CCOCC2)n2nc3nc4ccccc4cc3c2n1 | 4.05 | 4.17 | 4.11 |  | < 4.00 | < 4.00 | < 4.00 | 4.01 | < 4.00 | < 4.00 |  | 4.05 | 
CCN(CC)CCNc1cc(C)nc2c3cc4ccccc4nc3nn12 |  | 4.35 | 4.20 |  | 4.11 | 4.06 | 4.17 | 4.27 | 4.38 | 4.32 |  | 4.23 | 
Cc1cc(NCCCN(C)C)n2nc3nc4ccccc4cc3c2n1 |  | 4.08 | 4.22 |  | 4.06 | 4.18 | 4.14 | < 4.00 |  | < 4.00 | 4.40 |  | 
CCc1c2c(nc3ccc(O)cc13)-c1cc3c(c(=O)n1C2)COC(=O)[C@]3(O)CC |  |  |  |  |  |  |  |  |  |  |  |  | Activity (Homo sapiens): inactive
Cc1cc(N(C)C)n2nc3nc4ccccc4cc3c2n1 | 4.27 | 4.23 | 4.05 | 4.54 | 4.32 | 4.30 | 4.17 | 4.10 |  |  |  | 4.35 | 
CCN(CC)CCCNc1cc(C)nc2c3cc4ccccc4nc3nn12 |  | 4.27 | 4.11 |  | 4.19 | 4.25 | 4.05 |  |  | < 4.00 | 4.38 | 4.46 | 
Cc1cc(=O)n2nc3nc4ccccc4cc3c2[nH]1 |  | 4.20 | 4.33 |  | 4.05 | 4.13 | 4.05 |  | < 4.00 | 4.01 | 4.16 |  | 
CO[C@H]1/C=C/O[C@@]2(C)Oc3c(C)c(O)c4c(O)c(c(/C=N/N5CCN(C)CC5)c(O)c4c3C2=O)NC(=O)/C(C)=C\C=C\[C@H](C)[C@H](O)[C@@H](C)[C@@H](O)[C@@H](C)[C@H](OC(C)=O)[C@@H]1C [RIFAMPIN] |  |  |  |  |  |  |  |  |  |  |  |  | Activity (HepG2 [14]): Toxic
Cc1cc(NCCN(C)C)n2nc3nc4ccccc4cc3c2n1 | 4.18 | 4.16 | 4.10 | 4.22 | < 4.00 | < 4.00 | < 4.00 |  | < 4.00 | < 4.00 | 4.03 | 4.31 | 
